Tests used:
Test in all cases: NCI-60 single-dose antiproliferative screen
Assay type in all cases: cell-based
CCRF-CEM = settings: Homo sapiens, 48 h, read-out: growth percent
Outline: (§1)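 NCI-60 protocol. Lines were grown in RPMI 1640 with 5% FBS and 2 mM L-glutamine, plated and incubated 24 h at 37 °C; time-zero plates were TCA-fixed. The test compound was dissolved in DMSO, diluted in medium with 50 μg/mL gentamicin and given once at a final 10^-5 M (DMSO control) for 48 h. Cells were fixed with cold TCA (1 h, 4 °C) and stained with 0.4% SRB in 1% acetic acid for 10 min. Dye was dissolved in 10 mM Trizma base and read at 515 nm. Growth percent was calculated from time-zero, test and control ODs.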

K-562 = settings: Homo sapiens, K562, 48 h, read-out: growth percent
Outline: as §1

RPMI-8226 = settings: Homo sapiens, RPMI-8226, 48 h, read-out: growth percent
Outline: as §1

SR = settings: Homo sapiens, 48 h, read-out: growth percent
Outline: (§2)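 Cells grown in RPMI 1640 with 5% FBS and 2 mM L-glutamine, plated and held 24 h at 37 °C; time-zero plates TCA-fixed. DMSO stocks were diluted in gentamicin-containing medium to a final 10^-5 M, with a DMSO-only control. Exposure 48 h, 5% CO2. Adherent cells TCA-fixed 1 h at 4 °C, stained with 0.4% SRB, solubilised in 10 mM Trizma base, read at 515 nm. Growth percent derived from ODtzero, ODtest and ODctrl.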

A549/ATCC = settings: Homo sapiens, A549, 48 h, read-out: growth percent
Outline: as §1

HOP-62 = settings: Homo sapiens, HOP-62, 48 h, read-out: growth percent
Outline: as §1

NCI-H226 = settings: Homo sapiens, NCI-H226, 48 h, read-out: growth percent
Outline: as §1

NCI-H23 = settings: Homo sapiens, NCI-H23, 48 h, read-out: growth percent
Outline: as §1

NCI-H522 = settings: Homo sapiens, NCI-H522, 48 h, read-out: growth percent
Outline: as §1

COLO205 = settings: Homo sapiens, COLO 205, 48 h, read-out: growth percent
Outline: as §1

HCC-2998 = settings: Homo sapiens, HCC 2998, 48 h, read-out: growth percent
Outline: as §1

KM12 = settings: Homo sapiens, KM12, 48 h, read-out: growth percent
Outline: as §1

SW-620 = settings: Homo sapiens, SW-620, 48 h, read-out: growth percent
Outline: as §2

SF-268 = settings: Homo sapiens, SF-268, 48 h, read-out: growth percent
Outline: as §1

SF-539 = settings: Homo sapiens, SF-539, 48 h, read-out: growth percent
Outline: as §2

SNB-75 = settings: Homo sapiens, SNB-75, 48 h, read-out: growth percent
Outline: as §2

MALME-3M = settings: Homo sapiens, 48 h, read-out: growth percent
Outline: as §1

M14 = settings: Homo sapiens, M14, 48 h, read-out: growth percent
Outline: as §1

MDA-MB-435 = settings: Homo sapiens, MDA-MB-435, 48 h, read-out: growth percent
Outline: as §1

SK-MEL-2 = settings: Homo sapiens, SK-MEL-2, 48 h, read-out: growth percent
Outline: as §2

SK-MEL-28 = settings: Homo sapiens, SK-MEL-28, 48 h, read-out: growth percent
Outline: as §2

SK-MEL-5 = settings: Homo sapiens, SK-MEL-5, 48 h, read-out: growth percent
Outline: as §2

UACC-257 = settings: Homo sapiens, UACC-257, 48 h, read-out: growth percent
Outline: as §2

UACC-62 = settings: Homo sapiens, UACC-62, 48 h, read-out: growth percent
Outline: as §2

OVCAR-4 = settings: Homo sapiens, OVCAR-4, 48 h, read-out: growth percent
Outline: as §1

OVCAR-5 = settings: Homo sapiens, OVCAR-5, 48 h, read-out: growth percent
Outline: as §1

OVCAR-8 = settings: Homo sapiens, OVCAR-8, 48 h, read-out: growth percent
Outline: as §1

NCI/ADR-RES = settings: Homo sapiens, 48 h, read-out: growth percent
Outline: as §1

SK-OV-3 = settings: Homo sapiens, SK-OV-3, 48 h, read-out: growth percent
Outline: as §2

CAKI-1 = settings: Homo sapiens, CAKI-1, 48 h, read-out: growth percent
Outline: as §1

RXF 393 = settings: Homo sapiens, RXF 393, 48 h, read-out: growth percent
Outline: as §1

SN12C = settings: Homo sapiens, 48 h, read-out: growth percent
Outline: as §2

TK-10 = settings: Homo sapiens, TK-10, 48 h, read-out: growth percent
Outline: as §2

DU-145 = settings: Homo sapiens, DU-145, 48 h, read-out: growth percent
Outline: as §1

HS 578T = settings: Homo sapiens, 48 h, read-out: growth percent
Outline: as §1

T-47D = settings: Homo sapiens, T47D, 48 h, read-out: growth percent
Outline: as §2

| SMILES | activity at 10 µM (CCRF-CEM) [%] | activity at 10 µM (K-562) [%] | activity at 10 µM (RPMI-8226) [%] | activity at 10 µM (SR) [%] | activity at 10 µM (A549/ATCC) [%] | activity at 10 µM (HOP-62) [%] | activity at 10 µM (NCI-H226) [%] | activity at 10 µM (NCI-H23) [%] | activity at 10 µM (NCI-H522) [%] | activity at 10 µM (COLO205) [%] | activity at 10 µM (HCC-2998) [%] | activity at 10 µM (KM12) [%] | activity at 10 µM (SW-620) [%] | activity at 10 µM (SF-268) [%] | activity at 10 µM (SF-539) [%] | activity at 10 µM (SNB-75) [%] | activity at 10 µM (MALME-3M) [%] | activity at 10 µM (M14) [%] | activity at 10 µM (MDA-MB-435) [%] | activity at 10 µM (SK-MEL-2) [%] | further results |
| --- | --- | --- | --- | --- | --- | --- | --- | --- | --- | --- | --- | --- | --- | --- | --- | --- | --- | --- | --- | --- | --- |
| COc1cc(CNC(=O)CCCC/C=C/C(C)C)ccc1OCc1cn(-c2ccccc2OC)nn1 [14l, (E)-N-(3-Methoxy-4-((1-(2-methoxyphenyl)-1H-1,2,3-triazol-4-yl)methoxy)benzyl)-8-methylnon-6-enamide] | 83.7 | 76.1 | 71.2 | 77.4 | 86 | 88.7 | 80.5 | 96 | 63.9 | 117 | 117 | 98.2 | 97 | 92.6 | 106 | 103 | 106 | 96.7 | 110 | 89.8 | activity at 10 µM (SK-MEL-28): 116%; activity at 10 µM (SK-MEL-5): 83.9%; activity at 10 µM (UACC-257): 85.2%; activity at 10 µM (UACC-62): 75.1%; activity at 10 µM (OVCAR-4): 100%; activity at 10 µM (OVCAR-5): 113%; activity at 10 µM (OVCAR-8): 82.2%; activity at 10 µM (NCI/ADR-RES): 94.6%; activity at 10 µM (SK-OV-3): 99.8%; activity at 10 µM (CAKI-1): 79.9%; activity at 10 µM (RXF 393): 101%; activity at 10 µM (SN12C): 98%; activity at 10 µM (TK-10): 90.2%; activity at 10 µM (DU-145): 83.1%; activity at 10 µM (HS 578T): 83%; activity at 10 µM (T-47D): 92.2% |
| COc1cc(CNC(=O)CCCC/C=C/C(C)C)ccc1OCc1cn(-c2ccccc2Cl)nn1 [14c, (E)-N-(4-((1-(2-Chlorophenyl)-1H-1,2,3-triazol-4-yl)methoxy)-3-methoxybenzyl)-8-methylnon-6-enamide] | 87.9 | 76.8 | 75.5 | 68.5 | 84.3 | 82 | 81.8 | 93.6 | 64.5 | 106 | 110 | 97.7 | 100 | 87.8 | 104 | 87.3 | 107 | 92.6 | 103 | 91 | activity at 10 µM (SK-MEL-28): 106%; activity at 10 µM (SK-MEL-5): 89.8%; activity at 10 µM (UACC-257): 87.9%; activity at 10 µM (UACC-62): 73.3%; activity at 10 µM (OVCAR-4): 87.9%; activity at 10 µM (OVCAR-5): 104%; activity at 10 µM (OVCAR-8): 89.6%; activity at 10 µM (NCI/ADR-RES): 92%; activity at 10 µM (SK-OV-3): 91.3%; activity at 10 µM (CAKI-1): 93.4%; activity at 10 µM (RXF 393): 105%; activity at 10 µM (SN12C): 94.5%; activity at 10 µM (TK-10): 94.6%; activity at 10 µM (DU-145): 99.2%; activity at 10 µM (HS 578T): 97.2%; activity at 10 µM (T-47D): 74.3% |
| COc1cc(CNC(=O)CCCC/C=C/C(C)C)ccc1OCc1cn(-c2ccc(Br)cc2)nn1 [14k, (E)-N-(4-((1-(4-Bromophenyl)-1H-1,2,3-triazol-4-yl)methoxy)-3-methoxybenzyl)-8-methylnon-6-enamide] | 94.2 | 59.2 | 57.4 | 67.2 | 88.5 | 88.2 | 86.3 | 70.2 | 82.5 | 103 | 88.8 | 94.3 | 94.7 | 78.9 | 92.4 | 90.9 | 103 | 90.2 | 107 | 95.2 | activity at 10 µM (SK-MEL-28): 100%; activity at 10 µM (SK-MEL-5): 72%; activity at 10 µM (UACC-257): 90.5%; activity at 10 µM (UACC-62): 63%; activity at 10 µM (OVCAR-4): 89.2%; activity at 10 µM (OVCAR-5): 116%; activity at 10 µM (OVCAR-8): 79.6%; activity at 10 µM (NCI/ADR-RES): 72%; activity at 10 µM (SK-OV-3): 74.8%; activity at 10 µM (CAKI-1): 74.3%; activity at 10 µM (RXF 393): 105%; activity at 10 µM (SN12C): 83%; activity at 10 µM (TK-10): 118%; activity at 10 µM (DU-145): 98.8%; activity at 10 µM (HS 578T): 90.5%; activity at 10 µM (T-47D): 68.4% |
| COc1cc(CNC(=O)CCCC/C=C/C(C)C)ccc1OCc1cn(-c2ccccc2F)nn1 [14i, (E)-N-(4-((1-(2-Fluorophenyl)-1H-1,2,3-triazol-4-yl)methoxy)-3-methoxybenzyl)-8-methylnon-6-enamide] | 88.6 | 82.3 | 81.3 | 81.5 | 91.3 | 85 | 81.3 | 95.3 | 77.5 | 116 | 97.2 | 98.9 | 98.1 | 95 | 105 | 88.1 | 108 | 96.8 | 101 | 106 | activity at 10 µM (SK-MEL-28): 107%; activity at 10 µM (SK-MEL-5): 91.5%; activity at 10 µM (UACC-257): 95%; activity at 10 µM (UACC-62): 76.2%; activity at 10 µM (OVCAR-4): 84.2%; activity at 10 µM (OVCAR-5): 103%; activity at 10 µM (OVCAR-8): 94.5%; activity at 10 µM (NCI/ADR-RES): 89.8%; activity at 10 µM (SK-OV-3): 97.8%; activity at 10 µM (CAKI-1): 90.6%; activity at 10 µM (RXF 393): 103%; activity at 10 µM (SN12C): 92.7%; activity at 10 µM (TK-10): 111%; activity at 10 µM (DU-145): 106%; activity at 10 µM (HS 578T): 87.7%; activity at 10 µM (T-47D): 83.1% |
